# In the library only some 2.9% were active in any assay of this set; here they are far more common.
# E-sel inducer = induces E-selectin expression in human endothelial cells | P16581 | HUVEC E-selectin immunofluorescence imaging; normalized: neutral wells 0, TNF-alpha wells 100 | activation, % at 7.58 µM | hit rate 0.37% among 260,000;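 active = mean E-selectin-positive cell signal at least 10% of the positive control, reached in at least 60% of replicates, without over 20% cell loss; inconclusive = no rule given, readout overlaps actives, possibly toxicity-flagged; inactive = the rest, including those meeting only one limit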
#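 Material: HUVEC primary endothelial cells; Amount: 3,000 cells per well; Dosing: single concentration; Medium: EGM-2 growth medium on 0.1% gelatin-coated wells; Read-out basis: percent E-selectin-positive cells; Signal: immunofluorescence imaging; Control set: TNF-alpha, DMSO.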
# SIRT5 block = blocks human SIRT5 desuccinylation of peptide; inhibition, % at 15 µM; Purified SirT5, succinyl-peptide AMC, trypsin-coupled fluorescence; Q9NXA8; hit rate 1.1% among 330,000; in the data active = inhibition above about 15%; inconclusive = no clear call, values can overlap the other calls
# Target sequence (Q9NXA8 whole entry, looked up): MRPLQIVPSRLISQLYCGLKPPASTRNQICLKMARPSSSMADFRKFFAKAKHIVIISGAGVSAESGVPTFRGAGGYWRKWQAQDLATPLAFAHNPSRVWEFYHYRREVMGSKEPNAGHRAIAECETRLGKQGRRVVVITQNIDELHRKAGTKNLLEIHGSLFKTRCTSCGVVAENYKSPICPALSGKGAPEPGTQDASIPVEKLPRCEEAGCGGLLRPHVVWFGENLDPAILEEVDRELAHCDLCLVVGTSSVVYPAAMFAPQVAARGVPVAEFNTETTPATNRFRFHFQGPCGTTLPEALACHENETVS
# DENV2 CPE = DENV2-induced cell death inhibition; DENV2-infected cells, cytopathic effect rescue, plate reader; CPE inhibition, % at 9.99 µM; AID 651640; hit rate 1.7% among 350,000; in the data active = CPE inhibition above about 20%, passing the limit was not always enough; inconclusive = no clear call, values can overlap the other calls; tested in BHK-21 cells
# Numbers stand for hits; . = inactive; ? = inconclusive; / = no result shown; ! = not active in a repeat.
SMILES,E-sel inducer,SIRT5 block,DENV2 CPE
Cc1cc(C)nc(NC(N)=NC(C)c2ccccc2)n1 (stereo not drawn),185.3,.,.
C[n+]1ccccc1/C=N/O,.,.,.
C[C@@H]1CN([C@H](C)CO)C(=O)c2cccc(NC(=O)Nc3cccc4ccccc34)c2O[C@@H]1CN(C)C(=O)Nc1ccc2c(c1)OCO2,.,.,.
COC(=O)c1ccc(C(=O)N2CCCC(Nc3ccc(F)c(F)c3)C2)cc1 (stereo not drawn),.,.,.
COc1ccc(CN(C)C[C@H]2OCCCC[C@@H](C)Oc3ccc(NC(=O)Cc4ccccc4)cc3C(=O)N([C@@H](C)CO)C[C@@H]2C)cc1,.,/,?
COc1ccc(NC(=O)Nc2ccc3c(c2)C(=O)N([C@@H](C)CO)C[C@@H](C)[C@@H](CN(C)S(=O)(=O)c2ccc(C)cc2)O3)cc1,.,19,.
Cc1cc(C)cc(C(=O)NC(CC(N)=O)c2ccc(N3CCC(Br)CC3)c([N+](=O)[O-])c2)c1 (stereo not drawn),.,.,?
COc1ccc(/C=N/NC(=O)c2ccco2)cc1Cn1nc(C)c([N+](=O)[O-])c1C,.,/,.
CCOC(=O)c1c(CS(=O)(=O)c2ccccc2)n(C)c2cc(Br)c(O)cc12,/,18,.
CCCCC1=CC2=C(c3ccco3)C(=O)C(C)(OC(=O)c3ccc(OC)cc3)C(=O)C2=CN1CCCOC(C)C (stereo not drawn),.,33.9,.
C/C=C/c1ccc([C@H]2[C@@H](CO)N3CCCCN(C(=O)Nc4ccc(OC)cc4)C[C@@H]23)cc1,.,.,30.2
O=C(Nc1ccc(F)cc1)N1CC(=O)N2[C@H](CO)[C@@H](c3ccc(C#Cc4cccnc4)cc3)[C@H]2C1,.,.,.
CO[C@@H]1CN(C)C(=O)c2ccc(NC(=O)c3cc(C)on3)cc2OC[C@H](C)N(C(=O)C2CC2)C[C@H]1C,.,.,32.4
CCCOc1ccc(C(=O)Nc2ccc(S(=O)(=O)N3C[C@@H]4C[C@@H](C3)c3cccc(=O)n3C4)cc2)cc1,/,/,31
N#C[C@@H]1[C@H](c2ccc(C#Cc3ccc(F)cc3)cc2)[C@@H](CO)N1C(=O)C1CCCC1,.,.,51.1
C[C@H](CO)N1C[C@H](C)[C@@H](CN(C)Cc2ccc(Cl)c(Cl)c2)Oc2c(NC(=O)c3ccc(-c4nccs4)cc3)cccc2C1=O,.,19,.
CC(=O)N1[C@H](C(=O)NCC2CC2)[C@@H](CO)[C@@H]2Cn3c(ccc(C4=CCCC4)c3=O)[C@@H]21,.,.,.
CN(c1ccc(OCC(=O)OCC(=O)Nc2ccccc2)cc1)S(=O)(=O)c1ccc(F)cc1,.,/,/
CC(=O)N1[C@@H]2c3ccc(-c4ccccc4)c(=O)n3C[C@@H]2[C@@H](CO)[C@@H]1C(=O)N1CCCCC1,.,.,.
COc1ccccc1CN1CC[C@@H]2[C@H](CO)Nc3ccc(-c4cccc(C(=O)N(C)C)c4)cc3[C@@H]21,.,.,.
Cn1ncc(Cl)c1C(=O)N/N=C/c1ccccn1,/,22,.
COc1ccc(-c2ccc([C@H]3[C@@H](CO)N4CCCCN(S(=O)(=O)c5cccs5)C[C@H]34)cc2)cc1,.,.,26
CC(C)NC(=O)Nc1ccc2c(c1)C(=O)N([C@@H](C)CO)C[C@@H](C)[C@@H](CN(C)Cc1ccc(C(F)(F)F)cc1)OCCCC[C@@H](C)O2,/,.,56
CCOC(=O)N1CCN=C1SCc1ccc(Cl)c(Cl)c1,119,.,.
CCCC#Cc1cnc2c(c1)C(=O)N([C@H](C)CO)C[C@@H](C)[C@@H](CN(C)C(=O)NCCC)O2,.,.,.
SMILES,E-sel inducer,SIRT5 block,DENV2 CPE
CCCC#Cc1cnc2c(c1)C(=O)N([C@H](C)CO)C[C@@H](C)[C@@H](CN(C)S(=O)(=O)c1cccc(OC)c1)O2,.,.,.
O=C1NC(=O)C(Cc2cccc(Oc3ccccc3)c2)S1 (stereo not drawn),.,.,.
COc1ccc(C[C@H]2CN3C(=NC[C@H]3C)N2CCNC(=O)c2ccc(C)c(Br)c2)cc1,.,.,.
COc1ccccc1C(=O)CC(=O)c1ccccc1,.,.,.
CCCCN(CC(=O)NC1CCCC1)C(=O)C(=O)Nc1ccc2c(c1)OCCO2,/,.,.
C/C=C/c1ccc2c(c1)O[C@@H](CN(C)C(=O)NC1CCCCC1)[C@H](C)CN([C@H](C)CO)S2(=O)=O,.,.,.
CC(=O)N1CCN=C1SCc1ccc(Br)cc1,/,/,.
C[C@@H]1CN([C@H](C)CO)C(=O)c2cccc(NC(=O)CCCCCC(=O)Nc3ccccc3N)c2O[C@@H]1CN(C)C(=O)Nc1ccc(C(F)(F)F)cc1,/,.,.
CCCCCCCCSC1=CC(=O)C(OC)=C(OC)C1=O,.,.,70.6
C[C@H](CO)N1C[C@H](C)[C@H](CN(C)S(C)(=O)=O)Oc2cc(C#Cc3ccccc3)ccc2S1(=O)=O,.,.,28.2
Cn1c(=O)c2c(-c3ccccc3)n(-c3ccccc3Br)cc2n(C)c1=O,.,.,.
C[C@H](CO)N1C[C@H](C)[C@H](CN(C)Cc2ccc(C(F)(F)F)cc2)Oc2ccc(NC(=O)Cc3cn(C)c4ccccc34)cc2CC1=O,228,.,.
CC(=O)Nc1cccc(C(=O)Nc2cccc(S(=O)(=O)NCc3ccco3)c2)c1,.,.,.
C[C@@H]1CN([C@H](C)CO)C(=O)c2cccc(NC(=O)Nc3ccc(F)cc3)c2O[C@@H]1CN(C)S(=O)(=O)c1cn(C)cn1,80.4,/,/
CN(C)C(=O)[C@@H]1[C@@H](CO)[C@@H]2Cn3c(ccc(-c4cccc(F)c4)c3=O)[C@H]1N2CC1CC1,.,.,.
C[C@@H]1CN([C@@H](C)CO)C(=O)Cc2cc(NS(=O)(=O)c3cn(C)cn3)ccc2O[C@@H]1CN(C)C(=O)Nc1ccc2c(c1)OCO2,.,.,28.2
COc1ccc(NC(=S)N2CCCC2)c(OC)c1,.,.,.
Cc1ccccc1-c1ccc([C@@H]2[C@H](CO)N3CCCCN(C(=O)Nc4ccc(F)cc4)C[C@@H]23)cc1,.,16.8,.
COc1ccc(NC(=O)Nc2ccc3c(c2)C(=O)N([C@@H](C)CO)C[C@H](C)[C@@H](CN(C)S(=O)(=O)c2ccc(OC)cc2)O3)cc1,.,.,.
COc1cccc(NC(=O)N2C[C@@H](O)COC[C@H]3O[C@H](CC(=O)NC4CCC4)CC[C@@H]32)c1,.,.,.
Nc1ncccc1C(=O)OCC(=O)N1CCN(S(=O)(=O)c2ccc(Cl)cc2)CC1,.,.,45
COC(=O)c1ccc(CN2CCC(CO)(Cc3ccccc3Cl)CC2)cc1,/,.,.
C[C@@H]1CN([C@@H](C)CO)C(=O)c2cccc(N(C)C)c2O[C@H]1CN(C)Cc1ccccc1,.,.,.
C[C@H](CO)N1C[C@H](C)[C@@H](CN(C)Cc2ccc(-c3ccccc3)cc2)Oc2ncc(C#C[C@@H](C)O)cc2C1=O,.,17.5!,.
C[C@H](O)CNC(=O)c1[nH]cnc1C(=O)N[C@@H](C)c1ccccc1,.,.,.
SMILES,E-sel inducer,SIRT5 block,DENV2 CPE
Cc1cc(C)cc(C(=O)NC(CC(N)=O)c2ccc(N3CCC(Cc4ccccc4)CC3)c([N+](=O)[O-])c2)c1 (stereo not drawn),.,/,123.1
COC(=O)c1ccc(NC(=O)Cn2nnc(-c3cccs3)n2)cc1,/,.,.
O=C(C[C@@H]1CC[C@H]2[C@@H](COC[C@@H](O)CN2Cc2ccncc2)O1)NCc1ccncc1,.,19,.
CN(C(=O)COC(=O)c1ccc(C(C)(C)C)cc1)C1CCS(=O)(=O)C1 (stereo not drawn),.,.,.
O=C(O)C1(c2ccccc2)CCN(S(=O)(=O)c2cccs2)CC1,.,.,?
CCc1ccc(NC(=O)COc2ccc(/C=C(/C#N)c3nc4ccccc4[nH]3)cc2OC)cc1,.,.,?
COc1ccc2c(ccc[n+]2[O-])c1,.,.,.

# Screens: PubChem BioAssay, Broad Institute
